# Measurements collected from several papers.
# Lines come from different studies, so protocols differ.
# Target: Mitogen-activated protein kinase 14 (MAPK14, Homo sapiens, UniProt Q16539)
Compound,assay,setting,remaining binding [%]
C[C@@H]1CN(c2ccc3ncc(-c4ccc5[nH]nc(C6CC6)c5c4)n3n2)C[C@H](C)O1,"binding, competition with immobilised ligand",0.5 µM,100
O=C(N1CCS(=O)(=O)CC1)N1C[C@H](c2ccc(OC(F)(F)F)cc2)C[C@H](c2nc(C3CC3)no2)C1,"cell-free assay, competition with immobilised ligand",1 µM,100
O=C(c1ccc(Nc2nccc(-c3cc4ccccc4s3)n2)cc1)N1CCC(N2CCCC2)CC1,"binding, competition with immobilised ligand",1 µM,100
c1cncc(-c2cccc(Nc3nccc(NC4CCCCC4)n3)c2)c1,"binding, competition with immobilised ligand",10 µM,85
CN(C)c1nccc(-c2cnn3ncccc23)n1,binding,1 µM,91
COc1ncc2cc3ccccc3nc2c1C#N,"cell-free assay, competition with immobilised ligand",5 µM,100
N#Cc1ccccc1CSc1nnc2c(n1)[nH]c1ccccc12,"binding, competition with immobilised ligand",10 µM,100
C[C@H]1CCN(c2nccc(-c3cnn4ncccc34)n2)C1,binding,1 µM,100
CNC(=O)[C@@H]1CC[C@@H](n2c(-c3ccc4cnccc4c3)nc3ccc(C(=O)NCc4cccc(C(N)=O)c4)cc32)C1,"binding, competition with immobilised ligand",1 µM,99
O=C(NCC1CCOCC1)c1n[nH]cc1NC(=O)c1c(F)cccc1F,"binding, competition with immobilised ligand",1 µM,100
COc1cc(-c2cn(C3CCc4ccccc4N(CC(F)(F)F)C3=O)nn2)ccc1-n1ccc(C)n1 (stereo not shown),"cell-free assay, competition with immobilised ligand",1 µM,94
COc1ccnn2ncc(-c3ccnc(N(C)C)n3)c12,binding,1 µM,87
CS(=O)(=O)c1cc(C2(NC(=O)c3cncc4c3cnn4-c3ccc(F)cc3)CC2)ccn1,"cell-free assay, competition with immobilised ligand",1 µM,100
O=C(c1ccc(Nc2ncc(Cl)c(-c3ccc(Cl)s3)n2)cc1)N1CCC(N2CCCC2)CC1,"binding, competition with immobilised ligand",1 µM,91
CCN1CCN(Cc2ccc(C(=O)Nc3ccc(C)c(Oc4ccc5c(c4)CC(=O)N5)c3)cc2C(F)(F)F)CC1,"binding, competition with immobilised ligand",1 µM,18
COc1ccc2cc(OCC3(C(=O)O)CN(C(=O)c4ccc(F)cc4)C3)ccc2c1,"cell-free assay, competition with immobilised ligand",1 µM,100
CN(CCCC(F)(F)F)c1nccc(-c2cnn3ncccc23)n1,binding,1 µM,100
O=C1CCc2cc(Nc3cc(OC4CCOCC4)c([N+](=O)[O-])cc3Cl)ccc2N1,"cell-free assay, competition with immobilised ligand",1 µM,100
O=C(NCCCN1CCOCC1)c1ccc(Nc2nccc(-c3cc4ccccc4s3)n2)cc1,"binding, competition with immobilised ligand",1 µM,96
CNCc1ccccc1-c1csc([C@@H](C)Nc2nc(C)nc3cc(OC)c(OC)cc23)c1,"cell-free assay, competition with immobilised ligand",1 µM,87
CN(c1nccc(-c2cnn3ncccc23)n1)C1CC1,binding,1 µM,100
O=C(O)[C@H]1[C@H](Cn2nnc3ccccc3c2=O)CC[C@@H]1C(=O)c1ccc(OCCC2CCOCC2)cc1,"cell-free assay, competition with immobilised ligand",1 µM,85
N[C@H]1CCN(c2nccc(-c3cnn4ncccc34)n2)C1,binding,1 µM,100
CC(=O)Nc1c(C(C)=O)c(=O)n(C)c2nc(-c3ccc(Cl)cc3Cl)c(-c3ccc(Cl)cc3)cc12,"cell-free assay, competition with immobilised ligand",1 µM,100
CN(C)c1ncc(F)c(-c2cnn3ncccc23)n1,binding,1 µM,100
